# Experimental data reported in ChEMBL document CHEMBL1129267, “Aryl 1-but-3-ynyl-4-phenyl-1,2,3,6-tetrahydropyridines as potential antipsychotic agents: synthesis and structure-activity relationships” (J Med Chem, 1996).
# Legend:
# Rattus norvegicus [1] = test: In vivo inhibition of locomotor activity in the rat following p.o. administration.; assay type: functional; details: po
# D(2) dopamine receptor [2] = target: T1, D(2) dopamine receptor (Rattus norvegicus, UniProt P61169); test: Binding affinity at Dopamine receptor D2 in rat striatal membrane by [3H]spiperone displacement.; assay type: cell membranes, Striatum
# Procedure, shortened: (§1)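 Rat striatal membranes; [³H]spiperone 0.2 nM final; nonspecific binding defined with (+)-butaclamol 1.0 µM final. Four to six concentrations, each run in triplicate; Ki obtained by nonlinear regression analysis.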
# Mus musculus [3] = test: (§2) Compound was tested for the inhibition of locomotor activity (LMA)by administering Intraperitoneally in mouse.; assay type: functional; details: ip
# D(2) dopamine receptor [4] = target: T1, D(2) dopamine receptor; test: Compound was evaluated for their affinity against dopamine receptor D2 by displacing [3H]-spiperone in rat striatal membrane; assay type: cell membranes, Striatum; procedure, shortened: as §1
# Mus musculus [5] = test: as §2; assay type: functional; details: ip; remark: listed apart in the source
# Procedure, shortened: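 Mice dosed ip, then tested immediately for 1 h in darkened cylindrical photobeam chambers. Percent inhibition of locomotor activity relative to vehicle-treated animals; ED50 derived from three to six doses, n = 6-18 animals/dose.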
# Rattus norvegicus [6] = test: Compound was tested for the inhibition of locomotor activity (LMA)by administering orally in rat; assay type: functional; details: po
# Procedure, shortened: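 Rats dosed orally 1 h before a 30 min test in darkened cylindrical photobeam chambers. Percent inhibition of locomotor activity relative to vehicle-treated animals; ED50 derived from three to six doses, n = 6-18 animals/dose.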
# D(1A) dopamine receptor [7] = target: T2, D(1A) dopamine receptor (Rattus norvegicus, UniProt P18901); assay type: cell membranes, Brain, Membrane
# [8] = target: T3, 5-hydroxytryptamine receptor 1A (Rattus norvegicus, UniProt P19327); test: Binding affinity against serotonin 5-hydroxytryptamine 1A receptor using radioligand [3H]8-OH-DPAT binding assay
# T3 sequence (P19327 whole entry): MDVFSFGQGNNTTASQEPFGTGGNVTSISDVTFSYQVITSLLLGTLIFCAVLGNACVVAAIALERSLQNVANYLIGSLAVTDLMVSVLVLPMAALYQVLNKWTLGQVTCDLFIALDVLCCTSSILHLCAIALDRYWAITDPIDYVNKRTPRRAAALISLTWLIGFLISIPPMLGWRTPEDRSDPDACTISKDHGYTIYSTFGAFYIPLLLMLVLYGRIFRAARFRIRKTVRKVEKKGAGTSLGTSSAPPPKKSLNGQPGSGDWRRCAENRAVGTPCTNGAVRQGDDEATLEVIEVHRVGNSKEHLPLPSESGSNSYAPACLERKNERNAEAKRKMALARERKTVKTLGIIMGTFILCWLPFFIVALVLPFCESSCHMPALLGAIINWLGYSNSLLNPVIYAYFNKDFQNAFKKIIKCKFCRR
# Procedure, shortened: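 Rat hippocampal membranes labelled with [³H]-8-OH-DPAT (0.4 nM final); nonspecific binding with 8-OH-DPAT (1 µM).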
# D(2) dopamine receptor [9] = target: T1, D(2) dopamine receptor; test: Binding affinity against Dopamine receptor D2 in CHO-K1 cells using radioligand [3H]NPA binding assay; assay type: cell-based
# D(2) dopamine receptor [10] = target: T4, D(2) dopamine receptor (Homo sapiens, UniProt P14416); test: […] Dopamine receptor D2 mitogenesis measured as [3H]thymidine incorporation in CHO p-5 cells expressing human D2 receptors
# Procedure, shortened: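 CHO p-5 cells transfected with human D2L are grown 2 days at 37 °C in medium with 10% calf serum, rinsed, and switched to serum-free medium plus compound in water. After 16-17 h, [³H]thymidine (1 µCi/well) is added for 4 h; cells are harvested onto filters and counted.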
# D(3) dopamine receptor = D(3) dopamine receptor (Homo sapiens, UniProt P35462); test: Binding affinity against human Dopamine receptor D3 in CHO-K1 cells using [3H]spiperone as radioligand; assay type: cell-based
# D(4) dopamine receptor = target: T5, D(4) dopamine receptor (Homo sapiens, UniProt P21917); test: Binding affinity against human Dopamine receptor D4 in CHO-K1 cells using [3H]spiperone as radioligand; assay type: cell-based
# T5 sequence (P21917 whole entry): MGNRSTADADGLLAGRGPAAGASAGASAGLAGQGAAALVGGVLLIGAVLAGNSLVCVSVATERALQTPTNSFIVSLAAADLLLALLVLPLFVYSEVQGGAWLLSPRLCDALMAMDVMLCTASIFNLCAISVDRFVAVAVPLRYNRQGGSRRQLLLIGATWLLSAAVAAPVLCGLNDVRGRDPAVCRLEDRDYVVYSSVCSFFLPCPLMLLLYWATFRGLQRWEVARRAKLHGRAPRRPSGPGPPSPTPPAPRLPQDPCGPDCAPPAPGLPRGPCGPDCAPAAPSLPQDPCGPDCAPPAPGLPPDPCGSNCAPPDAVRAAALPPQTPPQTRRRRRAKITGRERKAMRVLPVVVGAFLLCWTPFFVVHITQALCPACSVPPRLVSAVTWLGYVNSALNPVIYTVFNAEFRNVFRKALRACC
# Procedure, shortened: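 Human D4.2 receptor expressed in CHO K1 cells; [³H]spiperone 0.2 nM final; nonspecific binding defined with haloperidol 1.0 µM final.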
# [11] = target: T6, Adrenergic receptor alpha-1 (Rattus norvegicus, UniProt P15823+P23944+P43140); test: Binding affinity against Alpha-1 adrenergic receptor using radioligand [3H]prazosin binding assay.; assay type: protein assay
# T6 sequence (P15823 whole entry): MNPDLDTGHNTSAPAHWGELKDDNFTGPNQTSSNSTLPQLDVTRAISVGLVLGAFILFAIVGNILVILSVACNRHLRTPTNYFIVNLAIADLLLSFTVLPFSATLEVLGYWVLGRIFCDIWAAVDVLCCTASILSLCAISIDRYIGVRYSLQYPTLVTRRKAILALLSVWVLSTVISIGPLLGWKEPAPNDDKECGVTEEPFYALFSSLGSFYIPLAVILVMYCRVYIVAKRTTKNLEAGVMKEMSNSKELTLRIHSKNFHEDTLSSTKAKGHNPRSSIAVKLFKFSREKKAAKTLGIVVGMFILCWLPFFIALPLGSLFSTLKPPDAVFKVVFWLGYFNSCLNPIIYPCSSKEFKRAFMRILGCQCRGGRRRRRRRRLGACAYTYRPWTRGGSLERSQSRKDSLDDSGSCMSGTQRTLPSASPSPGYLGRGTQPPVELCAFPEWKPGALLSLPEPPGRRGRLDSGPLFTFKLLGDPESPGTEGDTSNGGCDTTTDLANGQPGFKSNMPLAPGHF
# T6 sequence (P23944 whole entry): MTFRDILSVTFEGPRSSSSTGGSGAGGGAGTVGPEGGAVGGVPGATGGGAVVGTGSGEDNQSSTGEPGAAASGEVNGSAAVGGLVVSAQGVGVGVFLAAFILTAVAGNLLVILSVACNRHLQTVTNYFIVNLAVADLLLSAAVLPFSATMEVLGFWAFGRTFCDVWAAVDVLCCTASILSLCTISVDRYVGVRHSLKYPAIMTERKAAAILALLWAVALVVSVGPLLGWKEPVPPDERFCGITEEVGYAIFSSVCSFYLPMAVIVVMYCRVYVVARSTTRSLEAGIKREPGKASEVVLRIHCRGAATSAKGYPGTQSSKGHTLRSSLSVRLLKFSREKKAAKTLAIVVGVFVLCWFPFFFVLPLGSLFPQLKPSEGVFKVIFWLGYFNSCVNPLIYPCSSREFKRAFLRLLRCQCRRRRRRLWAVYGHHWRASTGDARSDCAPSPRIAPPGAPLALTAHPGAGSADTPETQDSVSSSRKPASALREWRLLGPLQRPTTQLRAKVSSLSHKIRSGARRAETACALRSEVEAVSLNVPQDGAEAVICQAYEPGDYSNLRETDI
# T6 sequence (P43140 whole entry): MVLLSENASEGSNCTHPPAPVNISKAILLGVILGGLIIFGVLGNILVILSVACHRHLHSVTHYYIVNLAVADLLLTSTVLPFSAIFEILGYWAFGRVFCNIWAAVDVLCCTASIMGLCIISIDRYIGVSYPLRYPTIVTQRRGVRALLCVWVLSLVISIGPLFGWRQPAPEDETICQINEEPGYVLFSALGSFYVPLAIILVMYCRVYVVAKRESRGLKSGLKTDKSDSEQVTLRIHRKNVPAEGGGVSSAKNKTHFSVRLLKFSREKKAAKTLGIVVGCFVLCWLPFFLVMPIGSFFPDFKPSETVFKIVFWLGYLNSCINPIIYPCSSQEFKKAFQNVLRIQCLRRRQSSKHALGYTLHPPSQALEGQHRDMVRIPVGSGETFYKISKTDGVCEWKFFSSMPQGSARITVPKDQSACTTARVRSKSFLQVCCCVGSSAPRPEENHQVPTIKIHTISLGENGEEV
# Procedure, shortened: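 Inhibition of [³H]prazosin (0.1 nM final) binding in rat cortex membranes; phentolamine (10 µM final) defines nonspecific binding.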
# Monkey = test: Compound was tested for inhibition of conditioned avoidance after administering perorally(po) in squirrel monkeys; assay type: functional; details: Cebidae, in Saimiri
# Rattus norvegicus [12] = test: Percent decrease of the firing rate of rat substantia nigra DA neurons at a dose of 2.5 mg/kg ip; assay type: functional; details: route intraperitoneal
# D(2) dopamine receptor [13] = target: T4, D(2) dopamine receptor; test: Compound was evaluated […] for Dopamine receptor D2 mitogenesis. [3H]thymidine incorporation in CHO p-5 cells expressing human D2 receptors.; assay type: organism-based
# Procedure, shortened: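 CHO p-5 cells transfected with human D2L receptor are grown 2 days at 37 °C in medium with 10% calf serum, then rinsed and put in serum-free medium. Compound (in water) is added for 16-17 h, then [³H]thymidine (1 µCi/well) for 4 h. Cells are harvested and counted. Maximal effect is given as % of quinpirole (100%).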
# D(1A) dopamine receptor [14] = target: T2, D(1A) dopamine receptor; test: Binding affinity against dopamine receptor D1 using radioligand ([3H]-SCH 23390) binding assay
# T1 sequence (P61169 whole entry): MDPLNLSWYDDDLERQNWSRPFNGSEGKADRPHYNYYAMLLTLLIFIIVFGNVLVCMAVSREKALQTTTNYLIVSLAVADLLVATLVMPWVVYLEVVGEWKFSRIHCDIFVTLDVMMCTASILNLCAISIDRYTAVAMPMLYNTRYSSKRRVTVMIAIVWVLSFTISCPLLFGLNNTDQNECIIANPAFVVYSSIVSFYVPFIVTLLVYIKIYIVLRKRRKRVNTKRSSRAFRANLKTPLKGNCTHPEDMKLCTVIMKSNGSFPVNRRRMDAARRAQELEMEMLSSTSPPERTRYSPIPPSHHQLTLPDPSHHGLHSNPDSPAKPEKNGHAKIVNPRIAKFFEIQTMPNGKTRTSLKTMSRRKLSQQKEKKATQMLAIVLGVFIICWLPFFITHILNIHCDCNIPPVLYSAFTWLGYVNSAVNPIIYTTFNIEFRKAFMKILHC
# T2 sequence (P18901 whole entry): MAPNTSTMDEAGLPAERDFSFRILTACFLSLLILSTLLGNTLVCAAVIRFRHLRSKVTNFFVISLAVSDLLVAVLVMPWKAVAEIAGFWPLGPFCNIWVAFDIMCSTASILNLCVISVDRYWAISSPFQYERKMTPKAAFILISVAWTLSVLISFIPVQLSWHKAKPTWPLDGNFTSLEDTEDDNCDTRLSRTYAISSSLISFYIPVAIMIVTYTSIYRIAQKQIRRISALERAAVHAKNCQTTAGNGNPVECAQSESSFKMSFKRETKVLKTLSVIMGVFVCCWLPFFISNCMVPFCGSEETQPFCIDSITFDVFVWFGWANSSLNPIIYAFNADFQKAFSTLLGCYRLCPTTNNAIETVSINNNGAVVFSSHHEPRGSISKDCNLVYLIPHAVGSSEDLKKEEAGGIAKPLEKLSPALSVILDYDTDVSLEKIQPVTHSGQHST
# T4 sequence (P14416 whole entry): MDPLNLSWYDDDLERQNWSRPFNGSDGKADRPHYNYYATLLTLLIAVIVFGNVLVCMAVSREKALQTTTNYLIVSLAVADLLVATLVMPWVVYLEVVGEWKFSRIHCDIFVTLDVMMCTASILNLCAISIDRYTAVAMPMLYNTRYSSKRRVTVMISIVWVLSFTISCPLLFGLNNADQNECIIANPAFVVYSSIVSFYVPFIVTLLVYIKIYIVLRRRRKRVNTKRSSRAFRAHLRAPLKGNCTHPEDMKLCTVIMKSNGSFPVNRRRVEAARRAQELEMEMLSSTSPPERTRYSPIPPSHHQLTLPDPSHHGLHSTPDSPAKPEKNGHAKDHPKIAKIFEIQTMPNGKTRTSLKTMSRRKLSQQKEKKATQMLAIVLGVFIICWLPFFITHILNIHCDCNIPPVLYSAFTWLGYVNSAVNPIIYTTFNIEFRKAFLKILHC
# D(3) dopamine receptor, sequence (P35462 whole entry): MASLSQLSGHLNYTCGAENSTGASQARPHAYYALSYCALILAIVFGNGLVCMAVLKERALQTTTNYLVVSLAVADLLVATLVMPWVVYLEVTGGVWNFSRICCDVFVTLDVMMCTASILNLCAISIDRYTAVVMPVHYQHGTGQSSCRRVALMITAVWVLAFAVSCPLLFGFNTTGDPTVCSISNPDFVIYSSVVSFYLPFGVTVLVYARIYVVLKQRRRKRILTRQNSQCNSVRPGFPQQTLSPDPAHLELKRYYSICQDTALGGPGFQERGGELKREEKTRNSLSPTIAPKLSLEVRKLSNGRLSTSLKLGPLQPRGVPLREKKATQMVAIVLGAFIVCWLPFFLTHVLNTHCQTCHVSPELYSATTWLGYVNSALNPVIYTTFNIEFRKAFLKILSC
compound,measurement,setting,value
C(#Cc1ccc2[nH]ccc2c1)CCN1CC=C(c2ccccc2)CC1,ED50,Rattus norvegicus [1],5.2 mg/kg
same,Ki,D(2) dopamine receptor [2],193 nM
same,ED50,Mus musculus [3],1.2 mg/kg
Nc1ccccc1C#CCCN1CC=C(c2ccccc2)CC1,ED50,Rattus norvegicus [1],23.9 mg/kg
same,Ki,D(2) dopamine receptor [4],183 nM
same,ED50,Mus musculus [5],1.6 mg/kg
C(#Cc1cccnc1)CCCN1CC=C(c2ccccc2)CC1,ED50,Rattus norvegicus [1],4.3 mg/kg
same,Ki,D(2) dopamine receptor [2],56 nM
C(#Cc1cnc2ccccc2c1)CCCN1CC=C(c2ccccc2)CC1,ED50,Rattus norvegicus [1],18.6 mg/kg
C(#Cc1ccc2occc2c1)CCN1CC=C(c2ccccc2)CC1,ED50,Rattus norvegicus [1],10.6 mg/kg
same,Ki,D(2) dopamine receptor [2],440 nM
same,ED50,Mus musculus [3],2.5 mg/kg
Oc1ccc(C#CCCN2CC=C(c3ccccc3)CC2)cc1,ED50,Rattus norvegicus [6],> 30 mg/kg
same,Ki,D(2) dopamine receptor [4],54 nM
same,ED50,Mus musculus [3],1.5 mg/kg
Nc1ccc(C#CCCN2CC=C(c3ccccc3)CC2)nc1,ED50,Rattus norvegicus [1],1.7 mg/kg
same,Ki,D(1A) dopamine receptor [7],> 10000 nM
same,Ki,[8],69 nM
same,Ki,D(2) dopamine receptor [9],1.9 nM
same,EC50,D(2) dopamine receptor [10],1.3 nM
same,Ki,D(3) dopamine receptor,2.6 nM
same,Ki,D(4) dopamine receptor,371 nM
same,Ki,[11],57.5 nM
same,Ki,D(2) dopamine receptor [2],63 nM
same,ED50,Monkey,0.43 mg/kg
same,Decrease,Rattus norvegicus [12],100%
C(#Cc1cccnc1)CCN1CC=C(c2ccccc2)CC1,ED50,Rattus norvegicus [1],1.4 mg/kg
same,Ki,D(1A) dopamine receptor [7],5000 nM
same,Ki,[8],555 nM
same,Ki,D(2) dopamine receptor [9],3.3 nM
same,EC50,D(2) dopamine receptor [10],1.7 nM
same,Ki,D(3) dopamine receptor,20 nM
same,Ki,D(4) dopamine receptor,681 nM
same,Ki,[11],14.1 nM
same,Ki,D(2) dopamine receptor [2],37 nM
same,ED50,Monkey,10.1 mg/kg
same,Decrease,Rattus norvegicus [12],100%
C(#Cc1cncc2ccccc12)CCN1CC=C(c2ccccc2)CC1,ED50,Rattus norvegicus [1],3.8 mg/kg
same,Ki,D(2) dopamine receptor [2],73 nM
C(#Cc1cnc2ccccc2c1)CN1CC=C(c2ccccc2)CC1,Ki,D(2) dopamine receptor [2],> 10000 nM
same,ED50,Mus musculus [5],> 30 mg/kg
C(#Cc1ccccn1)CCN1CC=C(c2ccccc2)CC1,ED50,Rattus norvegicus [1],15.8 mg/kg
same,Ki,D(2) dopamine receptor [2],136 nM
Nc1ccc(C#CCCN2CC=C(c3ccccc3)CC2)cc1,ED50,Rattus norvegicus [6],2.7 mg/kg
same,Ki,D(2) dopamine receptor [4],48 nM
same,Ki,[8],> 10000 nM
same,Ki,D(2) dopamine receptor [9],0.67 nM
same,Ki,D(4) dopamine receptor,228 nM
same,Ki,[11],34.5 nM
same,ED50,Monkey,3.8 mg/kg
same,Max effect,D(2) dopamine receptor [13],49%
same,Ki,D(1A) dopamine receptor [14],> 10000 nM
same,Decrease,Rattus norvegicus [12],81%
